Measured values published in ChEMBL document CHEMBL4177603 (Bioorg Med Chem Lett, 2017).
pEC50, pIC50, pKi: −log10 of the molar value.

Experiments:
[1] = Solubility of the compound in aqueous buffer at pH 7.1; type: physicochemical
[2] = target: Sodium channel protein type 4 subunit alpha (Homo sapiens, UniProt P35499); test: Inhibition of human Nav1.4 expressed in HEK cells by patch clamp electrophysiology method; type: cell-based
[3] = Renal clearance in dog at 0.3 mg/kg, iv via infusion for 0.5 hrs; type: ADME, organism-based, Canis lupus familiaris, Kidney; settings: in vivo
[4] = Terminal half-life in dog at 0.3 mg/kg, iv via infusion for 0.5 hrs; type: ADME, organism-based, Canis lupus familiaris; settings: in vivo, read-out: beta t1/2 (converted)
Procedure, shortened: (§1)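 Dog IV pharmacokinetics, with half-life reported as two values: α (initial phase) and β (terminal phase) of the disposition profile.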

[5] = Primary phase half-life in dog at 0.3 mg/kg, iv via infusion for 0.5 hrs; type: ADME, organism-based, Canis lupus familiaris; settings: in vivo, read-out: alphat1/2 (converted); procedure, shortened: as §1
[6] = Clearance in bile duct cannulated rat at 0.3 mg/kg, iv via infusion for 1 hr; type: ADME, organism-based; settings: in vivo
Procedure, shortened: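 Plasma clearance was taken from a study in bile duct cannulated rats.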

[7] = Half-life in iv dosed mouse; type: ADME, organism-based; settings: in vivo
Cytochrome P450 3A4 = Cytochrome P450 3A4 (Homo sapiens, UniProt P08684); test: Inhibition of CYP3A4 (unknown origin); type: ADME
[8] = Protein binding in mouse plasma assessed as fraction unbound; type: ADME, cell-free
[9] = Intrinsic clearance in dog hepatocytes assessed per million cells; type: ADME, cell-based, Canis lupus familiaris, Hepatocyte; settings: read-out: CLH
[10] = Intrinsic clearance in rat hepatocytes assessed per million cells; type: ADME, cell-based, Hepatocyte; settings: read-out: CLH
[11] = target: Sodium channel protein type 11 subunit alpha (Homo sapiens, UniProt Q9UI33); test: Inhibition of human Nav1.9 expressed in HEK cells by automated patchXpress electrophysiology method; type: cell-based
[12] = target: T1, Alpha-1A adrenergic receptor (Homo sapiens) (UniProt P35348); test: Agonist activity at recombinant human alpha1a receptor expressed in CHOK1 cells assessed as increase in calcium flux at 10 uM by fluorescence assay relative to control; type: functional, cell-based
T1 sequence (whole entry): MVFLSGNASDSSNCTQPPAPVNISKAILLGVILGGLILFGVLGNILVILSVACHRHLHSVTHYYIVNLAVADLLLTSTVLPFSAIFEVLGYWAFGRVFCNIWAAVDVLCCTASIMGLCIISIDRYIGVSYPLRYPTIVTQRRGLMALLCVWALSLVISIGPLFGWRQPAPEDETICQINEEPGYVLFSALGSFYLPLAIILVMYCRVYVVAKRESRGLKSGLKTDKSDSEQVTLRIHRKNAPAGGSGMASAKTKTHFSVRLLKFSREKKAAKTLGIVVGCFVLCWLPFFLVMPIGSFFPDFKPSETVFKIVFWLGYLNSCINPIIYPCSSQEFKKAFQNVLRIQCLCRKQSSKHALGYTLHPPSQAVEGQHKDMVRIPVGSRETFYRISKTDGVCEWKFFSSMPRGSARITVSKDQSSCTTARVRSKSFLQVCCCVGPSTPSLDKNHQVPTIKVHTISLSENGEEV

[13] = target: Histamine H2 receptor (Homo sapiens) (UniProt P25021); test: Agonist activity at recombinant human H2 receptor expressed in CHOK1 cells assessed as increase in cAMP accumulation at 10 uM measured after 30 mins by HTRF assay relative to control; type: functional, cell-based
[14] = target: Histamine H3 receptor (Homo sapiens) (UniProt Q9Y5N1); test: Agonist activity at recombinant human H3 receptor expressed in CHOK1 cells assessed as increase in cAMP accumulation at 10 uM measured after 10 mins by HTRF assay relative to control; type: functional, cell-based
[15] = target: T2, Muscarinic acetylcholine receptor M1 (Homo sapiens) (UniProt P11229); test: Agonist activity at human M1 receptor expressed in CHOK1 cells assessed as increase in calcium flux at 10 uM by fluorimetric method relative to control; type: functional, cell-based
T2 sequence (whole entry): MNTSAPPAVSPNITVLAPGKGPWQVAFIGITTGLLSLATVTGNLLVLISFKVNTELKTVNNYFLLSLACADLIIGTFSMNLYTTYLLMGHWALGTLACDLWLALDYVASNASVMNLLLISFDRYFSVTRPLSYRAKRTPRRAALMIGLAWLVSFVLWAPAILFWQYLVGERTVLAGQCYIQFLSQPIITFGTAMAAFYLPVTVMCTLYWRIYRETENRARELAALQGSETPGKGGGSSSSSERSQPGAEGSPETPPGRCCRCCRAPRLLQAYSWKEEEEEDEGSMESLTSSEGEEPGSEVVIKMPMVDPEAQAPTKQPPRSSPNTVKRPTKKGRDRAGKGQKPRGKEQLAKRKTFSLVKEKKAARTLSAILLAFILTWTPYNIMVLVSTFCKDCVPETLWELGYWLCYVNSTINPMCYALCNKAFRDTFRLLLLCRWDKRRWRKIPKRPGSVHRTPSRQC

[16] = target: Muscarinic acetylcholine receptor M2 (Homo sapiens) (UniProt P08172); test: Agonist activity at recombinant human M2 receptor expressed in CHOK1 cells assessed as increase in cAMP accumulation at 10 uM measured after 10 mins by HTRF assay relative to control; type: functional, cell-based
[17] = target: Muscarinic acetylcholine receptor M3 (Homo sapiens) (UniProt P20309); test: Agonist activity at human M3 receptor expressed in CHOK1 cells assessed as increase in calcium flux at 10 uM by fluorimetric method relative to control; type: functional, cell-based
[18] = target: Kappa-type opioid receptor (Homo sapiens) (UniProt P41145); test: Agonist activity at human KOR assessed as increase in calcium flux at 10 uM by fluorimetric method relative to control; type: functional
[19] = target: 5-hydroxytryptamine receptor 2B (Homo sapiens) (UniProt P41595); test: Agonist activity at human 5-HT2B receptor expressed in CHOK1 cells assessed as increase in IP1 accumulation at 10 uM measured after 30 mins by HTRF method relative to control; type: functional, cell-based
[20] = target: T1, Alpha-1A adrenergic receptor (Homo sapiens); test: Antagonist activity at recombinant human alpha1a receptor expressed in CHOK1 cells assessed as inhibition of epinephrine-induced calcium flux at 10 uM by fluorescence assay relative to control; type: functional, cell-based
[21] = target: D(2) dopamine receptor (Homo sapiens) (UniProt P14416); test: Antagonist activity at recombinant human D2S receptor expressed in HEK293 cells assessed as inhibition of dopamine-induced cell impedance at 10 uM by cellular dielectric spectroscopic method relative to control; type: cell-based
Rattus norvegicus = organism: Rattus norvegicus; test: Displacement of [3H]AMPA from rat brain AMPA receptor at 10 uM after 60 mins by scintillation counting method
[22] = target: D(1A) dopamine receptor (Homo sapiens) (UniProt P21728); test: Displacement of [3H]SCH 23390 from recombinant human D1 receptor at 10 uM after 60 mins by scintillation counting method
[23] = target: Voltage-gated inwardly rectifying potassium channel KCNH2 (Homo sapiens, UniProt Q12809); test: Displacement of [3H]Dofetilide from recombinant human ERG after 60 mins by scintillation counting method
[24] = target: 5-hydroxytryptamine receptor 1B (Homo sapiens, UniProt P28222); test: Agonist activity at human 5-HT1B receptor expressed in HeLa cells assessed as increase in cAMP accumulation measured after 20 mins by HTRF method; type: functional, cell-based
[25] = Inhibition of sodium channel site2 (unknown origin) by radioligand binding assay relative to control; parameters: species or system Homo sapiens

Chain of Muscarinic acetylcholine receptor M2 (Homo sapiens) (P08172 whole entry): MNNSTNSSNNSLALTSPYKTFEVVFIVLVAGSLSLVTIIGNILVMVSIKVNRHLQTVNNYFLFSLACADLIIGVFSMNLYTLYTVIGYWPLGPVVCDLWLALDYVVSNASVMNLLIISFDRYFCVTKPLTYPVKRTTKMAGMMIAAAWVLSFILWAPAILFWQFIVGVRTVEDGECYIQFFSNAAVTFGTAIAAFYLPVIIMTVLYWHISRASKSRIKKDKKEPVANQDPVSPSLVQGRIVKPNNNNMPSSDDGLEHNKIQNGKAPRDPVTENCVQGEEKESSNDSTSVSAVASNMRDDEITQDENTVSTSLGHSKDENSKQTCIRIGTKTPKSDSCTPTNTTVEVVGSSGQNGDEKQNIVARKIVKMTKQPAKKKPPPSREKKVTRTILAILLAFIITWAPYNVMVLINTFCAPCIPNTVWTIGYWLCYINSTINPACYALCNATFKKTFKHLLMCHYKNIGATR
Chain of D(2) dopamine receptor (Homo sapiens) (P14416 whole entry): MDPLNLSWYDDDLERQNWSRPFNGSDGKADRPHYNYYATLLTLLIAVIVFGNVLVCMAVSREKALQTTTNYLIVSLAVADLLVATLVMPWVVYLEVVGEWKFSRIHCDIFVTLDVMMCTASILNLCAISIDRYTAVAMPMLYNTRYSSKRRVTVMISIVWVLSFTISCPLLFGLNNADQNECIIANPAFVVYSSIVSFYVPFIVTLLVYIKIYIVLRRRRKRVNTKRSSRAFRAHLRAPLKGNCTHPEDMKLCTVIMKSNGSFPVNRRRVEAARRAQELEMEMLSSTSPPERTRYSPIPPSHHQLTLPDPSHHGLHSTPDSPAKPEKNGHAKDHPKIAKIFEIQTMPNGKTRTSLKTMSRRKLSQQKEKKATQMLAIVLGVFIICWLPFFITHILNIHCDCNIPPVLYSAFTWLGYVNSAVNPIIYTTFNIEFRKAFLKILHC
Chain of D(1A) dopamine receptor (Homo sapiens) (P21728 whole entry): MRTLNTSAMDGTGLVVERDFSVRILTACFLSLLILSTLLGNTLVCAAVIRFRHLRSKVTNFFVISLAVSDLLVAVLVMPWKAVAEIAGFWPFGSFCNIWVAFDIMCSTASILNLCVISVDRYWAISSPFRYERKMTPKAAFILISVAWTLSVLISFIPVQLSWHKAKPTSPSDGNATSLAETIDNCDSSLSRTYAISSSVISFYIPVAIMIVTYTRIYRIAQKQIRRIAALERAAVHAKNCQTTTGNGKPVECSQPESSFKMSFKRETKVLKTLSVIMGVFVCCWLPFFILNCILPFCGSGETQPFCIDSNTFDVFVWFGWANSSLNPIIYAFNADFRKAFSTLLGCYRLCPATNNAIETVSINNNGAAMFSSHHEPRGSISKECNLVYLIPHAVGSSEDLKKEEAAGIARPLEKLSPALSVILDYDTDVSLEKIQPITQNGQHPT
Chain of Sodium channel protein type 4 subunit alpha (P35499 whole entry, the tested form may be a part): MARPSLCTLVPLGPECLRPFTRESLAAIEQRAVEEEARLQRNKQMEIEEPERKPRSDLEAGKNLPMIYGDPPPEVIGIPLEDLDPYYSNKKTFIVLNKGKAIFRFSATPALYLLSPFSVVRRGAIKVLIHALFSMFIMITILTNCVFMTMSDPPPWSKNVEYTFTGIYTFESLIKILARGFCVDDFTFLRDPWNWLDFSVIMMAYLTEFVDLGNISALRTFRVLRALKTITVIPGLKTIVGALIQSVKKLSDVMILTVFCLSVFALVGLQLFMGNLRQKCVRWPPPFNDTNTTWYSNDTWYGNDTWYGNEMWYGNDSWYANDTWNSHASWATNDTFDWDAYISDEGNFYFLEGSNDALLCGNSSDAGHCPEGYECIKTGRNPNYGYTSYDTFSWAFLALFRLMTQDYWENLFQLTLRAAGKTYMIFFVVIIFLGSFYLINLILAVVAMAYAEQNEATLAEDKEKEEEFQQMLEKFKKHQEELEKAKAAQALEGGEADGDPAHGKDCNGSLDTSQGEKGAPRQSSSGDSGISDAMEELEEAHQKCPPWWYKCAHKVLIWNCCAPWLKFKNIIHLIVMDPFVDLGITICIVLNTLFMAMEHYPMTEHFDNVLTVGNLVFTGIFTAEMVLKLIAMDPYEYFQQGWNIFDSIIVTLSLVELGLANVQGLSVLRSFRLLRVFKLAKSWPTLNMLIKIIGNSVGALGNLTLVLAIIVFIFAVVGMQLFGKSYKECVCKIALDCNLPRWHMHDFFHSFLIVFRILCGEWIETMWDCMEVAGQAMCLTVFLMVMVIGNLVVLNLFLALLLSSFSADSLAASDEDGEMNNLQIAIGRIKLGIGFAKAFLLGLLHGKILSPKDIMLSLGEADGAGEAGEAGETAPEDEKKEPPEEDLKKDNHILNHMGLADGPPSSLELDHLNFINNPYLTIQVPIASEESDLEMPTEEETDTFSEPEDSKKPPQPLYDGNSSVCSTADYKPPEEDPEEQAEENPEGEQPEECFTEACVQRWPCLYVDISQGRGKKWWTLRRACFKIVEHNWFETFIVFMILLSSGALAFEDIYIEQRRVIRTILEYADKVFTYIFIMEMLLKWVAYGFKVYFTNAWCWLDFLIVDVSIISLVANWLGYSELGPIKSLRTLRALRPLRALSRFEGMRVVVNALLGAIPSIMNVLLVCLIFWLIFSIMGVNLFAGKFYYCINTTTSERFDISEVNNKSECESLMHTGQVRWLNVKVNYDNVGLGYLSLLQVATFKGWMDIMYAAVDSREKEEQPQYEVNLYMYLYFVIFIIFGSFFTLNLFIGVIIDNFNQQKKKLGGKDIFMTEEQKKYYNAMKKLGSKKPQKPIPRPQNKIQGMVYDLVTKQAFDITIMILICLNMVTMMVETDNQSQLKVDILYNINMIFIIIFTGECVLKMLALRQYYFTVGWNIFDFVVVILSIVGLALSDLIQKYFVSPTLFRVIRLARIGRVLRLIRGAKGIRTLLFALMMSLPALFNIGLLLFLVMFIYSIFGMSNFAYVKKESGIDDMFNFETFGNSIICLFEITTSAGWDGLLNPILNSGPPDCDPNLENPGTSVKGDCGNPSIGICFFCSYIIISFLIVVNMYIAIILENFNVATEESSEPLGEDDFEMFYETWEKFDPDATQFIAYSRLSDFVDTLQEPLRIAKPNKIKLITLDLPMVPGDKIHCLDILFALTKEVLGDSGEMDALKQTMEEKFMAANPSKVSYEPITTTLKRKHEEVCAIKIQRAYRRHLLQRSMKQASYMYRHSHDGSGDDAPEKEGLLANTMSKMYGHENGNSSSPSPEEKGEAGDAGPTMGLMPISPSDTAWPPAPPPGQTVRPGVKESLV
Chain of Muscarinic acetylcholine receptor M3 (Homo sapiens) (P20309 whole entry, looked up): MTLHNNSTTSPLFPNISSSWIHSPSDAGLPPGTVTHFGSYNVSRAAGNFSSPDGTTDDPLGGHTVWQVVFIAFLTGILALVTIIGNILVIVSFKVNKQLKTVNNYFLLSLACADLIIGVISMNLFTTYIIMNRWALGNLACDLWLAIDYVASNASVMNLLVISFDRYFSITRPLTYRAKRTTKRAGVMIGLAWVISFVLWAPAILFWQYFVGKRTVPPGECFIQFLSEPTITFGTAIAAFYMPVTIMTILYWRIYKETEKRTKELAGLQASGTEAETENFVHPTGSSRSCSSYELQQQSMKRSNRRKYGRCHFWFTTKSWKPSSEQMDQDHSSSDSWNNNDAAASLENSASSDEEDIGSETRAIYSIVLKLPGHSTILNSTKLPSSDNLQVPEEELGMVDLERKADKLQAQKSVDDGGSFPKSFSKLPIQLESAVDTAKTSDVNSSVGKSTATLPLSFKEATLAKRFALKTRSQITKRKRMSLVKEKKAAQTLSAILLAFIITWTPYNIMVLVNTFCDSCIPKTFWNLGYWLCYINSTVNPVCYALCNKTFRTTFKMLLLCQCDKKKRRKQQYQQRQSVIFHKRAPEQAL
Chain of Voltage-gated inwardly rectifying potassium channel KCNH2 (Q12809 whole entry): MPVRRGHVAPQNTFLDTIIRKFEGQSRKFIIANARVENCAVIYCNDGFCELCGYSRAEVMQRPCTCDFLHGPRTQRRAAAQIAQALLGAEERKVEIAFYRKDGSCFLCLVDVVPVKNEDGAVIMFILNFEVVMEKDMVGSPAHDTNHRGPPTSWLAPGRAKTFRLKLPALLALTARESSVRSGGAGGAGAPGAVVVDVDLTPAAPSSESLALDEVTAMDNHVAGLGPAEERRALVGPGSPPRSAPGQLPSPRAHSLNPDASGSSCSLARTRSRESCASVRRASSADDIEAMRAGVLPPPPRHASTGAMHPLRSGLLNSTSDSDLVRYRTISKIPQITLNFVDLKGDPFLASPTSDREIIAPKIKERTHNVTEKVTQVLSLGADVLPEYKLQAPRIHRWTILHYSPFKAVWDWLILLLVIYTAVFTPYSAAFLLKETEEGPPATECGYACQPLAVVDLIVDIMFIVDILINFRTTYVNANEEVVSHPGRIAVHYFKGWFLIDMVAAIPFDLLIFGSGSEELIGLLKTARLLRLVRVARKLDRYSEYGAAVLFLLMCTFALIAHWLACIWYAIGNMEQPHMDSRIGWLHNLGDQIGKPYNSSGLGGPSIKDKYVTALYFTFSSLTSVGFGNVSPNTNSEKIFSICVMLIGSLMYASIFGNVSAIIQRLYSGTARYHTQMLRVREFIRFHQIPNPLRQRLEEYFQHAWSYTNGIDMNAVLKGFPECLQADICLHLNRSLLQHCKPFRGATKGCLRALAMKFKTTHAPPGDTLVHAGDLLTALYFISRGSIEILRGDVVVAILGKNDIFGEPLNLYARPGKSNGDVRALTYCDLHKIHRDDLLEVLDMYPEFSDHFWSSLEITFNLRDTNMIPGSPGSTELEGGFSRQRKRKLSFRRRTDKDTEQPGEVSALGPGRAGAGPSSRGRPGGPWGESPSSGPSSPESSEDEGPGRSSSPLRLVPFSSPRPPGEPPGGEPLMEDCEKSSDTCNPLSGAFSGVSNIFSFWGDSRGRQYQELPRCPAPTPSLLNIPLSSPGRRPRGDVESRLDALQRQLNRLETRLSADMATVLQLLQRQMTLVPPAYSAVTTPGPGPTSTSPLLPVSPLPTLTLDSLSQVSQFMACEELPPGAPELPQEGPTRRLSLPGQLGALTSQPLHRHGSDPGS

N#Cc1cc(S(=O)(=O)Nc2ncns2)ccc1Oc1ccc(-c2cccc(C(F)(F)F)c2)cc1-c1ccnc(CNCCC2CCNCC2)c1
solubility [1]: > 2570 µg/mL
pIC50 [2]: 5.84
CL renal at 0.5 h [3]: 0.0012 mL/min/kg
half-life [4]: 354 min
half-life [5]: 3.42 min
clearance [6]: 59.8 mL/min/kg
half-life [7]: 39.6 min
pIC50 (Cytochrome P450 3A4): 5.94
fraction unbound [8]: 0.00281
hepatocyte CLint [9]: < 6 µL/min/1e6 cells
hepatocyte CLint [10]: < 6 µL/min/1e6 cells
pIC50 [11]: < 5.00
Activity [12]: 7%
Activity [13]: -4%
Activity [14]: 7%
Activity [15]: 2%
Activity [16]: -9%
Activity [17]: 8%
Activity [18]: 15%
Activity [19]: 1%
inhibition [20]: 23%
inhibition [21]: 31%
inhibition (Rattus norvegicus): -1%
inhibition [22]: 60%
pKi [23]: 5.96
pEC50 [24]: < 5.00
pIC50 [25]: 7.32
pKi [25]: 7.37
